# A selection: hits, their analogues and other compounds. The true share with any hit is near 5.8%.
# PLK1 inh = PLK1 (human) kinase inhibition; inhibition, % at 10 µM; 0.53% of 97,000 active; AID 619; recombinant PLK1 kinase, TR-FRET peptide phosphorylation; P53350;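 active means inhibition of 50% or more in the single-concentration screen; inactive means inhibition below 50%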;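 further: 0% = DMSO max control and 100% = H-89 dihydrochloride min control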
# Target sequence (P53350 whole entry, looked up): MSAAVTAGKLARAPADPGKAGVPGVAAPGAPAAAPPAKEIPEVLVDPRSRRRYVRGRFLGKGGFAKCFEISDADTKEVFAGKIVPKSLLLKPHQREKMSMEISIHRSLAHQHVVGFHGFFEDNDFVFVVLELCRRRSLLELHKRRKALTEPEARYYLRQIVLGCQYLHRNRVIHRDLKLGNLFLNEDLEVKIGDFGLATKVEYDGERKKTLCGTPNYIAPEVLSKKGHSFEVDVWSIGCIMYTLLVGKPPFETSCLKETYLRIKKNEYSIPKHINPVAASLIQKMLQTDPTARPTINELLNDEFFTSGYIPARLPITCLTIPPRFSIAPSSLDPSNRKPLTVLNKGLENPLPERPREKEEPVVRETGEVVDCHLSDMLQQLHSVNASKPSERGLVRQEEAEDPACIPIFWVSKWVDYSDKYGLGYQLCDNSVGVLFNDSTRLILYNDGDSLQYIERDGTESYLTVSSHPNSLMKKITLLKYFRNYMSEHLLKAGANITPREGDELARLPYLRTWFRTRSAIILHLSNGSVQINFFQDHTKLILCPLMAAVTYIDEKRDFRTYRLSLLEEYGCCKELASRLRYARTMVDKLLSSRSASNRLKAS
# HIV Rev-RRE inh = inhibitors of HIV-1 Rev-RRE RNA interaction; AID 704; inhibition, % at 8 µM; 0.79% of 97,000 active; Rev peptide-RRE RNA binding, FRET;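 active means inhibition above the screen-wide mean plus 3 SD, cut at about 35% in these data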;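 further: 0% = median DMSO wells and 100% = median Neomycin B control wells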
#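 Assay system: Labelled RRE RNA duplex and labelled Rev peptide | Times: 5 min preincubation and 15 min binding, 25 °C | Detection: FRET, ex 480 nm, em 540 and 671 nm | Evaluation: % inhibition of FRET ratio versus controls | Benchmarks: DMSO wells as 0% and neomycin B wells as 100% inhibition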
# Cav32 inh = inhibitors of human Cav3.2 T-type calcium channel; Cav3.2-expressing cells, Fluo-4 calcium fluorescence FDSS; stronger effect = lower value; B-score at 10 µM; O95180; 4% of 100,000 active;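 active means single-dose well whose peak fluorescence ratio is a statistical outlier from its plate by either plate-standardised score or position-corrected B-score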
# PTK2B oligo ant = Pyk2 (human) oligomerization antagonism; Q14289; Q293 cells, Pyk2 FERM NanoBiT luminescence; stronger effect = lower value; z-score (the deposit names both 25 µM and 10 µM); 0.83% of 99,000 active; AID 1347419;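 active means Z-score of -3 or lower, scaled per plate to the spread of control and sample wells; inactive means z-score above -3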;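 further: negative z-score means lost luminescence so less FERM oligomerization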
# PLK1 PBD inh = inhibitors of human Plk1 polo box domain binding. Plk1 PBD phosphopeptide binding, fluorescence polarization. inhibition, %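 (tested at about 20 µM)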. 0.13% of 97,000 active. AID 693; in the data active means inhibition above about 34%, passing the limit was not always enough
# FAK blocker = FAK (human) kinase inhibition; Q05397; biochemical FAK kinase activity assay; inhibition, %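 (tested at 7 µM)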; 0.84% of 97,000 active; AID 727; in the data active means inhibition above about 19%;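 further: 0% = DMSO and 100% = reference compound high control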
# * = called active by the depositor; x = no result given; [ ] = dose if it differs, or a comment.
SMILES,PLK1 inh,HIV Rev-RRE inh,Cav32 inh,PTK2B oligo ant,PLK1 PBD inh,FAK blocker
O=S(=O)(NCc1ccccc1)c1ccc(Cl)c(S(=O)(=O)NCc2ccccc2)c1,-5.8,6.2,-3.44,-0.67,-12.0,-1.3
c1cnn(-c2nc(N3CCOCC3)nc(N3CCOCC3)n2)c1,-5.2,10.7,0.822,0.32,-8.7,5.3
CC(Oc1c(Cl)cccc1Cl)C1=NCCN1 (stereo unspecified),x,x,-0.323,x,x,x
O=C(Nc1cccc(Br)c1)c1ccc(Cl)c(S(=O)(=O)N2CCOCC2)c1,-5.0,4.9,-0.387,-2.62,6.5,1.5
COc1ccc(NC(C)=O)cc1CNC(=O)COc1c(C)c(C)cc(C)c1C,x,x,x,-0.47,x,x
CCOc1cc(/C=C(\C#N)c2[nH]nc(N)c2C#N)ccc1O,68.5*,22.1,0.0187,-3.14*,-5.3,6.5
N=c1c2c(-c3ccccc3)c(-c3ccccc3)oc2ncn1CCN1CCOCC1,-8.7,8.4,0.519,-0.93,32.0,16.2
CCCC(=O)OC1CC(C)N(C(=O)c2ccccc2)c2ccc(C)cc21 (stereo unspecified),-3.8,4.5,-4.45*,-0.94,-18.8,0.1
CCOC(=O)Cc1cnc(NC(=O)NC(C(=O)OCC)(c2ccccc2)C(F)(F)F)s1 (stereo unspecified),-4.0,8.1,-4.72,0.24,8.8,0.6
NC(=O)CC(c1ccccc1)c1ccco1 (stereo unspecified),-9.5,10.0,0.122,0.31,-20.4,1.3
Cc1cc([N+](=O)[O-])cnc1NC(C)c1ccccc1 (stereo unspecified),-5.6,-0.6,-3.63,-0.65,7.2,1.6
N#C/C(=C\c1cc([N+](=O)[O-])c(N2CCOCC2)cc1N1CCOCC1)c1nc2ccccc2[nH]1,-10.0,6.8,-0.486,0.47,12.6,4.7
CN(C)c1oc(-c2ccccc2Cl)nc1S(=O)(=O)c1ccccc1,-23.5,4.8,-6.29*,x,3.2,0.0
CCN(Cc1ccccc1)C(c1ccc(C(F)(F)F)cc1)c1nnnn1C(C)(C)C (stereo unspecified),-8.3,6.5,-4.35*,0.11,7.3,-1.0
O=C(COC(=O)[C@H](Cc1ccccc1)NS(=O)(=O)c1ccccc1F)NC1CCCCC1,-3.7,4.9,-4.94*,0.25,14.5,0.2
N#C/C(=C/c1ccc(N2CCOCC2)o1)c1ccc(Br)cc1,-16.4,122.5*[fluorescence artefact?],-3.44,-0.12,-170.7,2.0
CC(C)Sc1oc(-c2ccco2)nc1S(=O)(=O)c1ccc(F)cc1,-10.8,13.3,-5.31*,0.16,11.1,8.8
Cc1ccc2c(c1)C(O)(c1c(C)[nH]c3ccccc13)C(=O)N2 (stereo unspecified),-12.0,1.1,-4.08*,-0.14,-19.9,0.8
O=P(CCCCCCCCCP(=O)(c1ccccc1)c1ccccc1)(c1ccccc1)c1ccccc1,-4.9,7.3,-9.56*,-2.27,-9.6,5.5
Cc1ccc(C(=O)CCNc2ccc(Cl)cc2)o1,3.6,1.4,-0.907,-0.55,14.5,-0.1
N#Cc1c(NC(=O)Cn2c(=O)oc3ccccc32)oc(-c2ccccc2)c1-c1ccccc1,-12.7,0.5,-1.46,-3.77*,-14.4,1.9
CCCCN(CCCC)CP(=O)(c1ccccc1)c1ccccc1,6.3,-2.6,-5.77*,0.59,-2.9,0.3
O=c1c2ccccc2nc(SCc2cn3ccsc3n2)n1-c1ccccc1F,-13.0,0.4,-1.61,-3.48*,2.0,7.0
CC(C)(C)OC(=O)N[C@@H](CCCCNC(=O)OCc1ccccc1)c1nnc([C@H](CCCCNC(=O)OCc2ccccc2)NC(=O)OC(C)(C)C)o1,x,x,-2.82*,x,x,x
O=C(N1CCN(c2ccccn2)CC1)N1c2ccccc2Sc2ccccc21,-11.8,-3.9,x,-1.29,-29.7,-3.9
O=S(=O)(NC1CCCCC1)c1ccc(S(=O)(=O)N2CCN3CCCC3C2)cc1 (stereo unspecified),-10.1,4.5,0.558,0.4,-16.1,1.8
COC(=O)c1ccc(CSc2nc3cc(Cl)ccc3s2)o1,-5.8,14.4,-0.325,1.13,10.4,2.6
O=C(Nc1ccc(S(=O)(=O)N2CCCC2)cc1)C1COc2ccccc2O1 (stereo unspecified),x,x,-1.24,x,x,x
Cc1c(C(=O)NCC2CCCO2)oc2ccc(S(=O)(=O)N3CC(C)CC(C)C3)cc12 (stereo unspecified),-9.8,3.8,-4.02*,x,-6.0,-11.5
COc1ccc(-n2c(Cc3cccn3C)nnc2SCC(=O)Nc2ccccc2OC)cc1,x,x,-2.73*,x,x,x

# Assay outcomes (PubChem BioAssay)
